From ChEMBL document CHEMBL1128705, “[[[(Thienylcarbonyl)alkyl]oxy]phenyl]- and [[[(pyrrylcarbonyl)alkyl]oxy]phenyl]oxazoline derivatives with potent and selective antihuman rhinovirus activity” (J Med Chem, 1995)
≈ marks a conversion by molar mass, not a printed value.

Tests used:
Human rhinovirus sp. [1] = experiment: In vitro concentration required to achieve 50% protection of HeLa cells from HRV-14 induced cytopathic effect; format: functional, organism-based
Summary of the method: (§1)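 HeLa-Ohio cells (20 000/well) are seeded in D-MEM with 2% FCS, 30 mM MgCl2 and 15 µg/mL DEAE-dextran, then grown overnight at 37 °C, 5% CO2, to a subconfluent monolayer. Compound dilutions (from 200× DMSO stocks) are added with HRV at 200–2000 PFU/monolayer, dosed to give full CPE in 72 h. Plates are held at 33 °C and viability is read by MTT. EC50 is the concentration giving 50% protection.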

HeLa [2] = experiment: In vitro concentration required to achieve 50% protection of HeLa cells from HRV-2 induced cytopathic effect; format: functional, cell-based; conditions: Homo sapiens; summary of the method: as §1
HeLa [3] = experiment: In vitro concentration required to reduce the viability of mock-infected HeLa cells by 50%; format: functional; conditions: Homo sapiens
Summary of the method: (§2)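 Cytotoxicity run alongside the antiviral assay on mock-infected HeLa-Ohio cells. Compounds are taken from 200× DMSO stocks and serially diluted in maintenance medium. Cells are incubated 72 h at 37 °C and viability is read by MTT. CC50 is the concentration that reduces viability by 50%.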

Human rhinovirus sp. [4] = experiment: In vitro concentration which inhibits 80% of serotypes tested; format: functional
Summary of the method: (§3)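 CPE-inhibition MTT assay in HeLa-Ohio cells (30 mM MgCl2, 15 µg/mL DEAE-dextran, 2% FCS), infected at 200–2000 PFU/monolayer and incubated at 33 °C. MIC80 is the concentration inhibiting 80% of the serotypes tested.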

Human rhinovirus sp. [5] = experiment: Compound concentration which inhibits 80% of serotypes tested, was reported.; format: functional; summary of the method: as §3
HeLa [6] = experiment: Compound concentration required to reduce the viability of mock-infected HeLa cells by 50%, was reported.; format: functional; conditions: Homo sapiens; summary of the method: as §2
HeLa [7] = experiment: In vitro concentration required to reduce the viability of mock-infected HeLa cells by 50%, was reported.; format: functional; conditions: Homo sapiens; summary of the method: as §2

Row | Compound | EC50 (Human rhinovirus sp. [1]) | EC50 (HeLa [2]) | CC50 (HeLa [3]) | MIC80 (Human rhinovirus sp. [4]) | MIC80 (Human rhinovirus sp. [5]) | CC50 (HeLa [6]) | CC50 (HeLa [7])
1 | CCOC(=O)c1ccc(OCCCCC(=O)c2ccc(C)o2)cc1 | 2.42 µM | 0.91 µM | 65 µM | – | – | – | –
2 | CCOC(=O)c1ccc(OCCCCC(=O)c2ccc(Cl)s2)cc1 | 0.54 µM | 0.08 µM | 273 µM | 2.18 µM (≈ 0.8 µg/mL) | – | – | –
3 | Cn1cc(C(=O)CCCCOc2ccc(C(=O)O)cc2)cc1C=O | > 30.9 µM | > 30.9 µM | – | – | > 30.9 µM | > 303 µM | –
4 | O=C(CCCCOc1ccc(C2=NCCO2)cc1)c1ccc[nH]1 | 8.01 µM | 3.2 µM | > 320 µM | > 32 µM | – | – | –
5 | Clc1ccc(CCCCCOc2ccc(C3=NCCO3)cc2)s1 | 2.85 µM | 2.57 µM | 71 µM | 21.4 µM (≈ 7.5 µg/mL) | – | – | –
6 | O=C(CCCCOc1ccc(C2=NCCO2)cc1)c1ccc(Cl)s1 | 0.13 µM | 0.81 µM | > 271 µM | > 27.1 µM | – | – | –
7 | c1ccn(CCCCCOc2ccc(C3=NCCO3)cc2)c1 | > 31.9 µM | 1.43 µM | 159 µM | 15.9 µM (≈ 4.75 µg/mL) | – | – | –
8 | Cc1csc(C(=O)CCCCOc2ccc(C(=O)O)cc2)c1 | > 31.4 µM | > 31.4 µM | > 314 µM | > 31.4 µM | – | – | –
9 | CCOC(=O)c1ccc(OCCCCC(=O)c2cc(C)[nH]c2C)cc1 | 18.9 µM | 1.17 µM | 204 µM | > 29 µM | – | – | –
10 | Cc1ccc(C(=O)CCCCOc2ccc(C(=O)O)cc2)s1 | > 31.4 µM | > 31.4 µM | > 314 µM | > 31.4 µM | – | – | –
11 | Cc1ccc(C(=O)CCCCOc2ccc(C3=NCCO3)cc2)s1 | 0.14 µM | 1.31 µM | 146 µM | 9.04 µM (≈ 3.1 µg/mL) | – | – | –
12 | CCOC(=O)c1ccc(OCCCC(=O)c2ccc(C)s2)cc1 | > 30.1 µM | 10.6 µM | > 301 µM | > 30.1 µM | – | – | –
13 | Cc1ccc(CCCCCOc2ccc(C3=NCCO3)cc2)s1 | 11.5 µM | 2.58 µM | > 303 µM | > 30.4 µM | – | – | –
14 | Cc1cc(C(=O)CCCCOc2ccc(C3=NCCO3)cc2)c(C)n1C | 11.3 µM | > 28.2 µM | 141 µM | > 28.2 µM | – | – | –
15 | Cc1ccsc1C(=O)CCCCOc1ccc(C(=O)O)cc1 | > 31.4 µM | > 31.4 µM | > 314 µM | > 31.4 µM | – | – | –
16 | Cc1ccc(C(=O)CCCOc2ccc(C3=NCCO3)cc2)s1 | 22.7 µM | 15.2 µM | – | > 30.3 µM | – | – | –
17 | Cc1ccc(C(=O)CCCCOc2ccc(C(=O)NCCO)cc2)o1 | > 30.6 µM | > 30.6 µM | > 305 µM | > 30.6 µM | – | – | –

Row | Compound | EC50 (Human rhinovirus sp. [1]) | EC50 (HeLa [2]) | CC50 (HeLa [3]) | MIC80 (Human rhinovirus sp. [4]) | MIC80 (Human rhinovirus sp. [5]) | CC50 (HeLa [6]) | CC50 (HeLa [7])
18 | Cc1csc(C(=O)CCCCOc2ccc(C3=NCCO3)cc2)c1 | 0.87 µM | 2.91 µM | 73 µM | 14.6 µM (≈ 5.01 µg/mL) | – | – | –
19 | CCOC(=O)c1ccc(OCCCCC(=O)c2cc(C)cs2)cc1 | 5.78 µM | 2.89 µM | > 289 µM | – | – | – | –
20 | Cc1cc(C(=O)CCCCOc2ccc(C3=NCCO3)cc2)c(C)[nH]1 | > 29.4 µM | > 29.4 µM | 205 µM | > 29.4 µM | – | – | –
21 | CCOC(=O)c1ccc(OCCCCCc2ccc(C)s2)cc1 | 7.16 µM | 1.59 µM | 301 µM | 14.3 µM (≈ 4.76 µg/mL) | – | – | –
22 | CCOC(=O)c1ccc(OCCCCC(=O)c2cc[nH]c2)cc1 | 13.3 µM | 11 µM | > 317 µM | 19.5 µM (≈ 6.14 µg/mL) | – | – | –
23 | CCOC(=O)c1ccc(OCCCCCc2ccc(Cl)s2)cc1 | 9.15 µM | 1.84 µM | > 284 µM | 18.3 µM (≈ 6.45 µg/mL) | – | – | –
24 | CCOC(=O)c1ccc(OCCCCC(=O)c2cc(C)n(C)c2C)cc1 | 16.8 µM | 2.28 µM | 56 µM | > 28 µM | – | – | –
25 | CCOC(=O)c1ccc(OCCCCC(=O)c2ccc(C)s2)cc1 | 0.29 µM | 0.06 µM | > 289 µM | 2.31 µM (≈ 0.8 µg/mL) | – | – | –
26 | c1cc(C2=NCCO2)ccc1OCCCCCN1CCCC1 | > 33.1 µM | > 33.1 µM | 165 µM | > 33.1 µM | – | – | –
27 | Cn1cccc1C(=O)CCCCOc1ccc(C2=NCCO2)cc1 | 3.68 µM | > 30.7 µM | – | > 30.7 µM | – | – | > 306 µM
28 | O=C(O)c1ccc(OCCCCC(=O)c2ccc(Cl)s2)cc1 | > 29.5 µM | > 29.5 µM | > 295 µM | > 29.5 µM | – | – | –
29 | CCOC(=O)c1ccc(OCCCCC(=O)c2cc(C=O)n(C)c2)cc1 | 1.96 µM | 0.67 µM | – | – | 8.4 µM (≈ 3 µg/mL) | 56 µM | –
30 | Cc1ccsc1C(=O)CCCCOc1ccc(C2=NCCO2)cc1 | 1.46 µM | 29.2 µM | 291 µM | > 29.1 µM | – | – | –
31 | O=C(CCCCOc1ccc(C2=NCCO2)cc1)c1cc[nH]c1 | > 32 µM | > 32 µM | > 320 µM | > 32 µM | – | – | –
32 | CCOC(=O)c1ccc(OCCCCC(=O)c2sccc2C)cc1 | > 28.9 µM | 6.94 µM | 202 µM | 20.8 µM (≈ 7.21 µg/mL) | – | – | –
33 | Cn1cc(C(=O)CCCCOc2ccc(C3=NCCO3)cc2)cc1C=O | > 28.2 µM | > 28.2 µM | – | – | > 28.2 µM | > 282 µM | –
34 | Cc1cc(CCCCCCCOc2ccc(C3=NCCO3)cc2)on1 [DISOXARIL] | 1.76 µM | 2.35 µM | – | – | 3.51 µM (≈ 1.2 µg/mL) | 37 µM | –
